Test [1] can be described thus: Cytotoxicity against human THP1 cells assessed as growth inhibition at 50 uM after 48 hrs by SRB assay. It counts as functional. To be noted: THP-1, 48 h, read-out: GI. In short, it runs like this:
(§1)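 Single-concentration screen at 50 µM. Cells grew 24 h at 37 °C, then had 48 h exposure in complete medium.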
Background: The SRB assay estimates cell density from bound dye.

Test [2] in a line: (§2) Cytotoxicity against human PC3 cells assessed as growth inhibition at 50 uM after 48 hrs by SRB assay. It counts as functional. Particulars: PC-3, 48 h, read-out: GI. The method in brief:
as §1

Test [3] is described as follows: Cytotoxicity against human COLO205 cells assessed as growth inhibition at 50 uM after 48 hrs by SRB assay. In kind it is functional. Particulars: COLO 205, 48 h, read-out: GI. The method in brief:
as §1

The nature of test [4]: Cytotoxicity against human HCT116 cells assessed as growth inhibition at 50 uM after 48 hrs by SRB assay. It counts as functional. Particulars: HCT-116, 48 h, read-out: GI. In short, it runs like this:
as §1

Test [5] in a line: Cytotoxicity against human THP1 cells after 48 hrs by SRB assay. It counts as functional, cell-based. Particulars: THP-1, 48 h. In short, it runs like this: (§3)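 SRB assay in 96-well plates. Cells were seeded and grown 24 h at 37 °C in a CO2 incubator, then given test material in complete medium for a further 48 h. Cells were fixed with cold 50% TCA for 1 h at 4 °C, stained 30 min with 0.4% SRB in 1% acetic acid, and washed with […]. IC50 was taken from multi-concentration testing, run only for hybrids giving >70% inhibition at 50 µM in at least one line.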

Test [6] is described as follows: Cytotoxicity against human COLO205 cells after 48 hrs by SRB assay. In kind it is functional, cell-based. To be noted: COLO 205, 48 h. In short, it runs like this: as §3
The target of the next test is Tubulin. Kind of test: Inhibition of tubulin (unknown origin) polymerization measured after 1 hr by ELISA plate reader analysis. In kind it is protein-complex assay, Homo sapiens. In short, it runs like this: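 Kit-based turbidity assay using tubulin (10 mg in general tubulin buffer with GTP). Compounds were diluted from DMSO stocks, preincubated 2 min at 37 °C in general tubulin buffer, then tubulin diluted in polymerization buffer (general and glycerol tubulin buffers plus GTP) was added. Absorbance at 340 nm was read after 1 h at 37 °C.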

A short description of test [7]: Cytotoxicity against human HCT116 cells after 48 hrs by SRB assay. Particulars: HCT-116, 48 h. It counts as functional, cell-based. In short, it runs like this:
as §3

The subject of the next test is PC-3. Described as §2. In kind it is functional. In short, it runs like this:
as §1

Molecules are shown by their SMILES. Calls of active or inactive are those of the source. The rule behind the calls is not given here.

Regarding `COc1cc(/C=C/C(=O)/C=C/c2cc(OC)c(OC)c(OC)c2)ccc1OCc1cn(CCCCOc2cc(=O)oc3ccccc23)nn1`, the inhibition of growth at 50 µM is 65% in [1], 5% in test [2], 60% in test [3] and 63% in test [4].

As for `COc1cc(/C=C/C(=O)/C=C/c2cc(OC)c(OC)c(OC)c2)ccc1OCc1cn(CCOc2cc(=O)oc3ccccc23)nn1`, the inhibition of growth at 50 µM was determined as 99% in test [1], 22% in test [2], 86% in test [3] and 89% in test [4]. Also, the 50% inhibitory concentration (IC50) – broadly, the concentration that inhibits the measured activity by half – in test [5] is 0.82 µM; in test [6], 4.68 µM; against Tubulin, 1.55 µM; in [7], 2.21 µM.

As to `COc1cc(/C=C/C(=O)/C=C/c2cccs2)ccc1OCc1cn(CCOc2cc(=O)oc3ccccc23)nn1`, the inhibition of growth at 50 µM in test [1] amounted to 76%; in test [2], 12%; in test [3], 66%; in test [4], 71%. In addition, the IC50 in [5] was determined as 7.14 µM; in [6], 11.4 µM; in test [7], 9.29 µM.

In the case of `COc1ccc(/C=C/C(=O)/C=C/c2ccc(OCc3cn(CCOc4cc(=O)oc5ccccc45)nn3)c(OC)c2)cc1`, the inhibition of growth at 50 µM in [1] was determined as 78%; in test [2], 15%; in test [3], 68%; in test [4], 71%. The IC50 worked out at 7.41 µM in [5], 11.3 µM in test [6] and 9.29 µM in test [7].

In the case of `COc1ccc(/C=C/C(=O)/C=C/c2ccc(OCc3cn(CCOc4cc(=O)oc5ccccc45)nn3)c(OC)c2)cc1OC`, the inhibition of growth at 50 µM in test [1] was found to be 90%; in test [2], 19%; in [3], 80%; in test [4], 82%. The half-inhibitory concentration (IC50) in test [5] worked out at 2.34 µM; in test [6], 6.78 µM; on Tubulin it was 2.88 µM; in [7] it was 4.71 µM.

Consider `COc1cc(/C=C/C(=O)/C=C/c2cccc3ccccc23)ccc1OCc1cn(CCOc2cc(=O)oc3ccccc23)nn1`, for which the inhibition of growth at 50 µM in test [1] was determined as 89%; in test [2], 20%; in test [3] it was 85%; in test [4] it was 83%. The concentration for half-maximal inhibition (IC50) in test [5] was 4.48 µM; in [6], 9.95 µM; at Tubulin it was 7.65 µM; in test [7], 6.54 µM.

As to `COc1cc(/C=C/C(=O)/C=C/c2cc(OC)c(OC)c(OC)c2)ccc1OCc1cn(CCCOc2cc(=O)oc3ccccc23)nn1`, the inhibition of growth at 50 µM in test [1] was determined as 79%; in test [2] it was 12%; in test [3], 74%; in test [4] it was 76%. Also, the values for the IC50 in test [5], in [6] and in test [7] were 5.43 µM, 10.6 µM and 8.65 µM, respectively.

In the case of `COc1cc(/C=C/C(=O)/C=C/c2ccco2)ccc1OCc1cn(CCOc2cc(=O)oc3ccccc23)nn1`, the inhibition of growth at 50 µM in test [1] turned out to be 78%; in test [2], 14%; in test [3] it was 68%; in test [4], 72%. Also, the IC50 is 7.87 µM in test [5], 11.8 µM in [6] and 9.18 µM in test [7].

Consider `COc1cc(/C=C/C(=O)/C=C/c2ccccc2)ccc1OCc1cn(CCOc2cc(=O)oc3ccccc23)nn1`, for which the inhibition of growth at 50 µM in [1] turned out to be 61%; in [2], 10%; in test [3] it was 54%; in [4], 56%.

As for `COc1cc(/C=C/C(=O)/C=C/c2cc(OC)c(OC)c(OC)c2)ccc1OCc1cn(CCCCCOc2cc(=O)oc3ccccc23)nn1`, the inhibition of growth at 50 µM in test [1] came to 55%; in test [3] it was 51%; in test [4], 53%. Moreover, the “growth inhibition (GI)” value in the test with PC-3 was “inactive”.

As for `COc1ccccc1/C=C/C(=O)/C=C/c1ccc(OCc2cn(CCCCCOc3cc(=O)oc4ccccc34)nn2)c(OC)c1`, the inhibition of growth at 50 µM amounted to 37% in test [1], 30% in test [3] and 33% in test [4]. The “growth inhibition (GI)” value in the test with PC-3 is “inactive”.

Turning to `COc1cc(/C=C/C(=O)/C=C/c2ccccc2)ccc1OCc1cn(CCCCCOc2cc(=O)oc3ccccc23)nn1`, the inhibition of growth at 50 µM in test [1] was 26%; in test [3], 22%; in test [4], 24%. Besides, the “growth inhibition (GI)” value in the test on PC-3 was “inactive”.

With `COc1cc(/C=C/C(=O)/C=C/c2cccc3ccccc23)ccc1OCc1cn(CCCCOc2cc(=O)oc3ccccc23)nn1`, the inhibition of growth at 50 µM in [1] is 54%; in test [3] it was 50%; in test [4] it was 56%. Besides, the “growth inhibition (GI)” value in the test with PC-3 is “inactive”.

Consider `COc1ccc(/C=C/C(=O)/C=C/c2ccc(OCc3cn(CCCCCOc4cc(=O)oc5ccccc45)nn3)c(OC)c2)cc1OC`, for which the inhibition of growth at 50 µM in test [1] came to 47%; in test [3] it was 43%; in test [4] it was 45%. For the same compound, the “growth inhibition (GI)” value in the test on PC-3 was “inactive”.

`COc1cc(/C=C/C(=O)/C=C/c2cccs2)ccc1OCc1cn(CCCOc2cc(=O)oc3ccccc23)nn1`: the inhibition of growth at 50 µM stood at 54% in test [1], 55% in test [3] and 58% in [4]. In the test on PC-3, the “growth inhibition (GI)” value is “inactive”.

As for `COc1ccccc1/C=C/C(=O)/C=C/c1ccc(OCc2cn(CCOc3cc(=O)oc4ccccc34)nn2)c(OC)c1`, the inhibition of growth at 50 µM in [1] worked out at 75%; in test [2], 11%; in test [3], 67%; in test [4], 70%. For the same compound, the 50% inhibitory concentration (IC50) is 7.33 µM in test [5], 11.5 µM in test [6] and 9.49 µM in [7].

`COc1ccc(/C=C/C(=O)/C=C/c2ccc(OCc3cn(CCCCCOc4cc(=O)oc5ccccc45)nn3)c(OC)c2)cc1`: the inhibition of growth at 50 µM in test [1] came to 39%; in [3] it was 30%; in test [4] it was 35%. For the same compound, the “growth inhibition (GI)” value in the test on PC-3 is “inactive”.

Regarding `COc1cc(/C=C/C(=O)/C=C/c2ccccc2)ccc1OCc1cn(CCCOc2cc(=O)oc3ccccc23)nn1`, the inhibition of growth at 50 µM in test [1] was determined as 48%; in test [3], 43%; in [4], 45%. Also, the “growth inhibition (GI)” value with PC-3 was “inactive”.

Turning to `COc1ccc(/C=C/C(=O)/C=C/c2ccc(OCc3cn(CCCOc4cc(=O)oc5ccccc45)nn3)c(OC)c2)cc1OC`, the inhibition of growth at 50 µM in [1] was 73%; in test [2], 9%; in test [3], 65%; in test [4], 67%. Further, the results for the half-maximal inhibitory concentration (IC50) in test [5], in test [6] and in [7] were 8.51 µM, 13 µM and 11 µM, respectively.

With `COc1ccc(/C=C/C(=O)/C=C/c2ccc(OCc3cn(CCCCOc4cc(=O)oc5ccccc45)nn3)c(OC)c2)cc1OC`, the inhibition of growth at 50 µM in test [1] is 59%; in test [3], 53%; in test [4] it was 55%. In the test with PC-3, the “growth inhibition (GI)” value is “inactive”.

As for `COc1cc(/C=C/C(=O)/C=C/c2cccs2)ccc1OCc1cn(CCCCCOc2cc(=O)oc3ccccc23)nn1`, the inhibition of growth at 50 µM in test [1] stood at 34%; in test [3], 30%; in test [4], 31%. Moreover, the “growth inhibition (GI)” value in the test with PC-3 is “inactive”.

`COc1cccc(/C=C/C(=O)/C=C/c2ccc(OCc3cn(CCOc4cc(=O)oc5ccccc45)nn3)c(OC)c2)c1`: the inhibition of growth at 50 µM was found to be 77% in test [1], 13% in test [2], 69% in test [3] and 70% in test [4]. Moreover, the IC50 in [5] stood at 7.13 µM; in test [6] it was 11.9 µM; in test [7], 9.76 µM.

As to `COc1cc(/C=C/C(=O)/C=C/c2cccc3ccccc23)ccc1OCc1cn(CCCOc2cc(=O)oc3ccccc23)nn1`, the inhibition of growth at 50 µM in [1] is 71%; in test [2] it was 8%; in test [3], 64%; in test [4], 66%. The values for the IC50 in test [5], in [6] and in test [7] were 8.41 µM, 12.7 µM and 10.4 µM, respectively.

(Values after ChEMBL document CHEMBL3797104, “Triazole tethered C5-curcuminoid-coumarin based molecular hybrids as novel antitubulin agents: Design, synthesis, biological investigation and docking studies” (Eur J Med Chem, 2016).)
